This is an account of results in publication PMC2568025 (The Journal of Cell Biology, 2008).

“Also recorded” adds a separate entry of the source. Counter-ions that a name gives are not always drawn. Bridge positions count the residues as written; N and C are the ends. Ends that are not written are not given here. Bounds are passed on as bounds.

As usually defined, the EC50 is the concentration giving half of the maximal effect.

For data set [1], the system named is HEK-PR1 cells. Briefly: Potentiation of CCh-evoked Ca^2+ signals in cell populations. The format is cell-based, human. The following applies: for effect on CCh-evoked Ca^2+ signals: 30 mM; for potentiation of CCh-evoked Ca^2+ signals: qualitative; for increase in the sensitivity to CCh: PTH 100 nM 1 min, 8-Br-cAMP 10 mM 20 min; for effect of stimulus alone on [Ca^2+]i / Ca^2+ release (absence of CCh): somatostatin 1 μM; for Δ [Ca^2+]i Maximal increase: potentiation of CCh-evoked Ca^2+ signal, 30-s stimulation.

Data set [2] relates to HEK-PR1 cells. Briefly: Single cell imaging of [Ca^2+]i. The format is cell-based, human. The following applies: single cell analyses.
In data set [3] the test system is HEK-PR1 cells. Briefly: Protein phosphorylation by Western blot with AbP. The format is cell-based, human. The following applies: H89 10 μM for 20 min. In a few lines:
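Cells treated with 8-Br-cAMP (10 mM, 20 min), FK (100 μM, 30 s) or PTH (100 nM, 30 s), alone or after H89 (10 μM, 20 min) or st-ht31 (100 μM, 30 min). Lysed at 4°C in Triton X-100 buffer, pH 7.4, with NaF, pyrophosphate and vanadate. Blots probed with anti-phospho Ser/Thr antibody. For IP3R, the immunoprecipitated receptor signal was normalised to IP3R3 and expressed relative to unstimulated cells (n = 3–4).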
(Immunoblotting shows a protein as a band on a membrane.)

In data set [4] the test system is HEK-PR1 cells. The following applies: <100 μM; ref Short and Taylor, 2000; Tovey et al., 2003; cited from earlier work.
In the next data set the test system is IP3R. Briefly: IP3-evoked Ca^2+ release from permeabilized cells.
A further data set relates to PKA. The following applies: ref He et al., 2003; cited from earlier work.
Data set [5] relates to HEK-PR1 cells. The data set is described as follows: cAMP production measured by RIA. The format is cell-based, human. The following applies: for Δ cAMP Maximal response: identical conditions to Ca^2+ assay (with CCh); for EC50: read-out: Δ cAMP EC50. (In general: cAMP levels reflect the balance of adenylyl cyclase and phosphodiesterase activity.)
Where [6] appears, read: Homo sapiens, read-out: Δ [Ca^2+]i EC50.

With `Nc1nc2c(nc(Br)n2[C@@H]2O[C@@H]3COP(=O)(O)O[C@H]3[C@H]2O)c(=O)[nH]1` [8-Br-cGMP], the “effect on CCh-evoked Ca^2+ signals” value in the data set with HEK-PR1 cells [1] (intact cells) is reported as “ineffective”.
For the molecule `C[N+](C)(C)CCOC(N)=O` [CCh, Carbachol], the “cells that responded to CCh” value in the data set on HEK-PR1 cells [2] is given as 98 ± 1%.
Take `CCCCC[C@H](O)/C=C/[C@H]1[C@H](O)CC(=O)[C@@H]1CCCCCCC(=O)O` [PGE1, Prostaglandin E1]: the “potentiation of CCh-evoked Ca^2+ signals” value in the data set with HEK-PR1 cells [1] was “potentiated CCh-evoked Ca^2+ signals”.
Regarding `C=C[C@@]1(C)CC(=O)[C@@H]2[C@@]3(C)CCCC(C)(C)[C@@H]3[C@H](O)[C@H](OC(C)=O)[C@@]2(C)O1` [1,9-dideoxyforskolin], the “effect on [Ca^2+]i either alone or with CCh” value in the data set with HEK-PR1 cells [1] (100 μM, unpublished data) is “no effect”.
Take `CC(C)Cn1c(=O)n(C)c(=O)c2[nH]cnc21` [IBMX, 3-isobutyl-1-methylxanthine]: in the data set on HEK-PR1 cells [1] (IBMX 1 mM for 20 min), the “effect of PDE inhibition on potentiated Ca^2+ signals” value is recorded as “slight inhibition”.
For `CO[C@H]1C2OP(=O)(O)OC[C@H]2O[C@H]1n1c(Br)nc2c(N)ncnc21` (stereo partly shown) [8-Br-2′-O-methyladenosine-3′,5′-cAMP], the “effect on CCh-evoked Ca^2+ signals” value with HEK-PR1 cells [1] (intact cells) is on record as “no effect”.
Regarding `Cl.Cl.O=S(=O)(NCCNC/C=C/c1ccc(Br)cc1)c1cccc2cnccc12` [H89, H89 dihydrochloride], the “effect on phosphorylation of proteins stimulated by PTH, FK and 8-Br-cAMP” value with HEK-PR1 cells [3] is given as “prevented”. Further, the “effect of inhibition of PKA on responses of intact cells to 8-Br-cAMP” value in the data set with HEK-PR1 cells [1] (10 μM H89, unpublished data) is recorded as “unaffected”. Also, the “effect of H89 on sensitivity to isoproterenol” value with HEK-PR1 cells [1] (by competing for occupancy of β-adrenoceptors (Fig. S2 E)) is given as “decreased the sensitivity to isoproterenol”.
In the case of `Nc1ncnc2c1nc(Br)n2[C@@H]1O[C@@H]2COP(=O)(O)O[C@H]2[C@H]1O` [8-Br-cAMP], the “potentiation of Ca^2+ signals at low concentrations” value with HEK-PR1 cells [4] was “did not significantly potentiate”. Moreover, the EC50 with IP3R (read-out: EC50 for potentiation of IP3-evoked Ca^2+ release, permeabilized cells) is 324000 ± 45000 nM. Besides, in the data set on PKA, the “concentrations that activate PKA” value was less than 100 µM. Moreover, in the data set with HEK-PR1 cells [1] (intact cells), the “effect on CCh-evoked Ca^2+ signals” value was “similarly potentiated” and the “increase in the sensitivity to CCh” value was “three- to fourfold”. For the same molecule, the concentration for a half-maximal effect (EC50) in the data set on HEK-PR1 cells [1] (read-out: EC50 for potentiation of CCh-evoked Ca^2+ signals, intact cells, 1 mM CCh, 20-min preincubation) was found to be 870000 ± 370000 nM.
With “somatostatin (AGCKNFFWKTFTSC; disulfide 3-14 (inferred); ends not checked; UniProt P61278 103-116, looked up)”, in the data set with HEK-PR1 cells [1], the “effect of stimulus alone on [Ca^2+]i / Ca^2+ release (absence of CCh)” value is recorded as “nor does”.
In the case of `C=C[C@@]1(C)CC(=O)[C@]2(O)[C@@]3(C)[C@@H](O)CCC(C)(C)[C@@H]3[C@H](O)[C@H](OC(C)=O)[C@@]2(C)O1` [FK, forskolin], the “Δ cAMP Maximal response” value with HEK-PR1 cells [5] (30-s stimulation) amounted to 236 ± 29 fmol/sample. The EC50 with HEK-PR1 cells [5] (Homo sapiens) was found to be 3300 ± 400 nM. Further, in the data set with HEK-PR1 cells [2], the “cells that responded to CCh in which the Ca^2+ signal was potentiated” value was found to be 95 ± 3%. In addition, in the data set on HEK-PR1 cells [1] (setting [6]), the EC50 came to 8700 ± 2000 nM. In the data set on HEK-PR1 cells [1], the “Δ [Ca^2+]i Maximal increase” value amounted to 55 ± 5 nM, the “potentiation of CCh-evoked Ca^2+ signals” value is listed as “So too did” and the “effect of stimulus alone on [Ca^2+]i / Ca^2+ release (absence of CCh)” value is listed as “no significant effect”.
With `Nc1ncnc2c1ncn2[C@@H]1O[C@@H]2COP(=O)(O)O[C@H]2[C@H]1O` [cAMP, cyclic adenosine monophosphate], the “increase in sensitivity of IP3-evoked Ca^2+ release” value in the data set on IP3R (permeabilized HEK cells, high concentrations of cAMP) is recorded as approximately 4.5 fold. Further, the “affinity of IP3R site for cAMP relative to that of PKA or CNGC” value in the data set on IP3R (ref Wong and Scott, 2004 for PKA or CNGC) is reported as ~20,000 times lower.
`CC(C)NCC(O)c1ccc(O)c(O)c1` (racemic) [Isoproterenol, (±)-isoproterenol hydrochloride]: the “Δ cAMP Maximal response” value in the data set on HEK-PR1 cells [5] (30-s stimulation) is on record as 91 ± 15 fmol/sample. For the same molecule, the EC50 with HEK-PR1 cells [5] (Homo sapiens) was 113 ± 43 nM. The “cells that responded to CCh in which the Ca^2+ signal was potentiated” value with HEK-PR1 cells [2] was determined as 80 ± 4%. For the same molecule, in the data set with HEK-PR1 cells [1] (setting [6]), the concentration giving a half-maximal response (EC50) was 90 ± 24 nM. Also, in the data set on HEK-PR1 cells [1], the “Δ [Ca^2+]i Maximal increase” value was determined as 30 ± 6 nM, the “potentiation of CCh-evoked Ca^2+ signals” value is on record as “potentiated CCh-evoked Ca^2+ signals” and the “effect of stimulus alone on [Ca^2+]i / Ca^2+ release (absence of CCh)” value is “no significant effect”.
Take human PTH(1–34): the “Δ cAMP Maximal response” value in the data set with HEK-PR1 cells [5] (30-s stimulation) is 6,662 ± 1232 fmol/sample. The half-maximal effective concentration (EC50) is 29 ± 7 nM with HEK-PR1 cells [5] (30-s stimulation, with CCh); 54 ± 5 nM with HEK-PR1 cells [1] (read-out: EC50 for PTH-mediated Ca^2+ signaling, after loss of AC6 (siRNA)); 63 ± 3 nM with HEK-PR1 cells [1] (read-out: EC50 for PTH-mediated Ca^2+ signaling, before loss of AC6). The “cells that responded to CCh in which the Ca^2+ signal was potentiated” value with HEK-PR1 cells [2] turned out to be 99 ± 1%. Further, in the data set with HEK-PR1 cells [1] (intact cells), the “increase in the sensitivity to CCh” value is given as “three- to fourfold”. The “Δ [Ca^2+]i Maximal increase” value in the data set on HEK-PR1 cells [1] was found to be 101 ± 14 nM. Further, the “effect of stimulus alone on [Ca^2+]i / Ca^2+ release (absence of CCh)” value with HEK-PR1 cells [1] was “does not alone cause Ca^2+ release; also recorded: no significant effect”.
